Laboratory results published in ChEMBL document CHEMBL2429831, “Synthesis, antitubercular and anticancer activity of new Baylis-Hillman adduct-derived N-cinnamyl-substituted isatin derivatives” (Med Chem Res, 2013).
≈ marks a conversion by molar mass, not a printed value. Calls of active or inactive are those of the source. The rule behind the calls is not given here.

How the values were obtained:
[1] = test system: Mycobacterium tuberculosis; experiment: Antitubercular activity against Mycobacterium tuberculosis H37Rv ATCC 27294 assessed as growth inhibition after 28 days by agar dilution method; assay type: functional; settings: H37Rv ATCC 27294, 672 h
Summary of the method: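 Agar dilution in Middlebrook 7H11 with 10 % OADC, duplicate plates; compounds dissolved in DMSO and diluted twofold to give ten serial dilutions. Inoculum grown on 7H11/OADC slants, adjusted to 1 mg/mL wet weight in 0.05 % Tween 80 saline, diluted 10−2 (~10^7 cfu/mL); 5 μL spotted. Incubated at 37 °C, read at 28 days; MIC = lowest concentration completely inhibiting growth.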

[2] = test system: C6; experiment: Cytotoxicity against rat C6 cells assessed as cell viability at 0.0000001 to 1 mM after 16 hrs by MTT assay; assay type: functional
Summary of the method: (§1)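 Cells seeded and incubated overnight at 37 °C in a CO2 incubator, then exposed to 1 mM, 100 μM, 100 nM and 100 pM (final) for 16 h at 37 °C, 5 % CO2. Medium removed, MTT (1 mg/mL in medium) added for 5 h, formazan dissolved in DMSO, absorbance read at 570 nm. Viability relative to 0.1 % DMSO solvent control (100 %). Triplicates, means.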

[3] = test system: COLO 205; experiment: Cytotoxicity against human COLO205 cells assessed as cell viability at 0.0000001 to 1 mM after 16 hrs by MTT assay; assay type: functional, cell-based; summary of the method: as §1
[4] = test system: SUP-T1; experiment: Cytotoxicity against human SupT1 cells assessed as cell viability at 0.0000001 to 1 mM after 16 hrs by MTT assay; assay type: functional; summary of the method: as §1
[5] = test system: CHO; experiment: Cytotoxicity against CHO cells assessed as cell viability at 0.0000001 to 1 mM after 16 hrs by MTT assay; assay type: cell-based, Cricetulus griseus; settings: chinese hamster; summary of the method: as §1

| SMILES | MIC [1] | Activity [2] | Activity [3] | Activity [4] | Activity [5] |
| --- | --- | --- | --- | --- | --- |
| NNC(=O)c1ccncc1 [ISONIAZID] | 0.36 mg/L (≈ 2.63 µM) |  |  |  |  |
| COC(=O)/C(=C/c1ccc([N+](=O)[O-])cc1)CN1C(=O)C(=O)c2ccccc21 | 6.25 mg/L (≈ 17.1 µM) | Active | Active | Active | Toxic |
| COC(=O)/C(=C/c1ccc([N+](=O)[O-])cc1)CN1C(=O)C(=O)c2cc(Br)ccc21 | 1.56 mg/L (≈ 3.5 µM) | <20% | Active | <20% | Non-toxic |
| COC(=O)/C(=C/c1ccc([N+](=O)[O-])cc1)CN1C(=O)C(=O)c2cc(F)ccc21 | 1.56 mg/L (≈ 4.06 µM) | Active | Active | Active | Toxic |
| COC(=O)/C(=C/c1ccc(Br)cc1)CN1C(=O)C(=O)c2ccccc21 | 25 mg/L (≈ 62.5 µM) | Active | Active | Active | Toxic |
| COC(=O)/C(=C/c1ccccc1)CN1C(=O)C(=O)c2cc(Cl)ccc21 | 12.5 mg/L (≈ 35.1 µM) | Active | Active | Active | Toxic |
| COC(=O)/C(=C/c1ccccc1)CN1C(=O)C(=O)c2ccccc21 | 25 mg/L (≈ 77.8 µM) | Active | Active | Active | Toxic |
| NC(=O)c1cnccn1 [PYRAZINAMIDE] | 50.8 mg/L (≈ 412 µM) |  |  |  |  |
| COC(=O)/C(=C/c1ccc(Br)cc1)CN1C(=O)C(=O)c2cc(F)ccc21 | 6.25 mg/L (≈ 14.9 µM) | Active | Active | Active | Toxic |
| CC[C@@H](CO)NCCN[C@@H](CC)CO [ETHAMBUTOL] | 7.64 mg/L (≈ 37.4 µM) |  |  |  |  |
| COC(=O)/C(=C/c1ccc(Br)cc1)CN1C(=O)C(=O)c2cc(Br)ccc21 | 12.5 mg/L (≈ 26.1 µM) | Active | Active | Active | Toxic |
| COC(=O)/C(=C/c1ccccc1)CN1C(=O)C(=O)c2cc(F)ccc21 | 12.5 mg/L (≈ 36.8 µM) | Active | Active | Active | Toxic |
| COC(=O)/C(=C/c1ccc(Br)cc1)CN1C(=O)C(=O)c2cc(Cl)ccc21 | 6.25 mg/L (≈ 14.4 µM) | Active | Active | Active | Toxic |
| COC(=O)/C(=C/c1ccc([N+](=O)[O-])cc1)CN1C(=O)C(=O)c2cc(Cl)ccc21 | 1.56 mg/L (≈ 3.89 µM) | Active | Active | Active | Toxic |
| CO[C@H]1/C=C/O[C@@]2(C)Oc3c(C)c(O)c4c(O)c(c(/C=N/N5CCN(C)CC5)c(O)c4c3C2=O)NC(=O)/C(C)=C\C=C\[C@H](C)[C@H](O)[C@@H](C)[C@@H](O)[C@@H](C)[C@H](OC(C)=O)[C@@H]1C [RIFAMPIN] | 0.1 mg/L (≈ 0.122 µM) |  |  |  |  |
| COC(=O)/C(=C/c1ccccc1)CN1C(=O)C(=O)c2cc(Br)ccc21 | 12.5 mg/L (≈ 31.2 µM) | Active | Active | Active | Toxic |
